PLCg1 inh: PLC-gamma1 (human) inhibition, primary screen | P19174 | AID 720700 | purified PLC-gamma1, fluorogenic substrate, fluorescence | actives 0.84% (n = 370,000) | inhibition, % at 12.2 µM; in the data active = inhibition above about 9.5%
proCasp7 act: activates human procaspase-7, counter-screen for procaspase-3 activators | P55210 | recombinant procaspase-7, Ac-DEVD-pNA absorbance 405 nm; D23A/D198A/D206A triple mutant, cannot self-cleave; scale: DMSO 0, 5 µM enzyme 100 | activation, % at 8.5 µM | actives 0.093% (n = 330,000);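 active = percent activation above the screen-wide mean plus 3 SD, cut at about 25% in these data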
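System: Procaspase-7 triple mutant (PC-7 D3A); measure: % activation from two-timepoint absorbance difference, scaled to controls; times: 1 h compound preincubation, 2 h substrate cleavage, 25 °C; also added: Ac-DEVD-pNA substrate, 400 µM as added; measured by: Epi-absorbance of released pNA at 405 nm, two timepoints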
proCasp3 act: activators of human procaspase-3; P42574; recombinant procaspase-3 D3A, Ac-DEVD-pNA absorbance 405 nm; activation, % at 8.5 µM; actives 0.11% (n = 330,000);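 active = activation above the mean of all tested compounds plus 3 SD, cut at about 21% in these data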;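 note: 0% = DMSO alone and 100% = DMSO wells spiked with extra 5 µM PC-3 D3A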
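Compound: 8.5 µM single point, 0.8% DMSO / Material: Autoprocessing-dead procaspase-3 D3A mutant enzyme / Timing: 1 h preincubation plus 2 h reaction at 25 °C / Medium: Zinc-free HEPES/NaCl buffer with 0.01% Triton X-100 at pH 7.4 / Technique: 405 nm absorbance of p-nitroaniline, reads at 0 and 120 min / Repeats: one well per compound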
PLC-beta3 inh: inhibitors of human phospholipase C beta3. Q01970. Purified PLC-beta3, fluorogenic substrate, fluorescence. inhibition, % at 12.2 µM. actives 0.18% (n = 370,000);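 note: 0% = median of compound wells on plate and 100% = full blocker control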
Target sequence (Q01970 whole entry, looked up): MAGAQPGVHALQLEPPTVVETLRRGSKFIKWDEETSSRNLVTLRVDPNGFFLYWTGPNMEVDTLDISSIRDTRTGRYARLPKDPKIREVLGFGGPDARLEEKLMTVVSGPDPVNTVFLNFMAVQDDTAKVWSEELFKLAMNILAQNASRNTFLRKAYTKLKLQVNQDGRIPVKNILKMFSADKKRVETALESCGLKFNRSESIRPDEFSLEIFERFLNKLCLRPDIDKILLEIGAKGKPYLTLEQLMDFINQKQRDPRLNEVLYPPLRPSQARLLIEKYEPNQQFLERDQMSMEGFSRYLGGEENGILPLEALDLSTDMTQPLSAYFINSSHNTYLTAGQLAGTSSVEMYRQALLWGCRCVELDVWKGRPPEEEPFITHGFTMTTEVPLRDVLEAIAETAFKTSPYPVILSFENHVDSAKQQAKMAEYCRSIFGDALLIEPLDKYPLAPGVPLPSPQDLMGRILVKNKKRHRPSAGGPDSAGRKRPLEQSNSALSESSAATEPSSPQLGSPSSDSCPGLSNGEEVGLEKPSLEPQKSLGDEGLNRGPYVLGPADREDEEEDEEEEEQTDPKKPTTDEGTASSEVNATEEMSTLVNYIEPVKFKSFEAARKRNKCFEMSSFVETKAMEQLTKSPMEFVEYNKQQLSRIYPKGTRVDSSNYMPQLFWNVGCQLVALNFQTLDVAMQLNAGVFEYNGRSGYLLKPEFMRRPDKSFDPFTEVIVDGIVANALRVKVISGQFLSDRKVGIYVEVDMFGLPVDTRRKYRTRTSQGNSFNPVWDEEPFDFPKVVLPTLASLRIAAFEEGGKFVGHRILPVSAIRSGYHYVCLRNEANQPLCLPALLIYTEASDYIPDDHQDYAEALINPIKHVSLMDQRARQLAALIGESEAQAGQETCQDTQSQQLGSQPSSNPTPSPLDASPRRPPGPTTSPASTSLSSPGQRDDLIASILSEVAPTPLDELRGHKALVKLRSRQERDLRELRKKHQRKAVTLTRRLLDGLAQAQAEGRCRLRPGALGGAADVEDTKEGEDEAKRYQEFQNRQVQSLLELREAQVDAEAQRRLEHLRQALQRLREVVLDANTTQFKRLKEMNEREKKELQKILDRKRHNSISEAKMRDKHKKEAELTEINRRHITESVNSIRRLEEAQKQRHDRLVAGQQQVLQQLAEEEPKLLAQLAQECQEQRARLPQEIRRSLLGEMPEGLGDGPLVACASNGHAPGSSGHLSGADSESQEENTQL
HGIII-sPLA2 inh: Blocks human group III sPLA2 activity | Q9NZ20 | QFRET BODIPY PC-A2 liposome hydrolysis, fluorescence | inhibition, % at 12.2 µM | actives 0.56% (n = 370,000);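 active = inhibition above mean plus 3 SD of compounds lying within the high and low control bounds, cut at about 19% in these data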;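 note: 0% = median of test compound wells and 100% = no enzyme DMSO wells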
PLCgamma1 ctr: PLC-gamma1 inhibition, counter-screen for PLC-beta3 hits. shares compounds with PLCg1 inh. inhibition, % at 12.3 µM. purified PLC-gamma1, fluorogenic substrate, fluorescence. actives 3.1% (n = 3,300); in the data active = inhibition above about 9.5%
PLCbeta3 conf: human PLC-beta3 inhibition, confirmation | shares compounds with PLCg1 inh | purified PLC-beta3, fluorogenic substrate fluorescence | inhibition, % at 12.3 µM | actives 1% (n = 3,300) | AID 743261
The depositor's hits bear a star. The list is not random: actives were taken first. Their share in the collection is about 1.6%. Cut-off read from the data, not from the text of the source, unless noted: active = inhibition above about 11%; inactive = the rest.

Results for CC(=O)Nc1ccc(OC(=O)c2ccc(Cl)cc2)cc1 ?
PLCg1 inh: 4.4; proCasp7 act: -2.3; proCasp3 act: -3.8; PLC-beta3 inh: 10.7*; HGIII-sPLA2 inh: -7.1; PLCgamma1 ctr: -9.1; PLCbeta3 conf: -4.3

How did CCCS(=O)(=O)NC(=O)C1(C)CCN(C(=O)c2cccnc2Oc2ccccc2)C1 (stereo unspecified) do in these assays?
PLCg1 inh: -4.4; PLC-beta3 inh: 0.8; HGIII-sPLA2 inh: -2.9

How did O=C(CSc1nc2ccccc2[nH]1)NCc1ccccc1 do in these assays?
PLCg1 inh: 14.4*; proCasp7 act: 0.8; proCasp3 act: 0.9; PLC-beta3 inh: -1.5; HGIII-sPLA2 inh: 0.7; PLCgamma1 ctr: 3.6; PLCbeta3 conf: 5.0

How did COc1ccc(NS(=O)(=O)Cc2ccccc2Cl)cn1 do in these assays?
PLCg1 inh: 12.1*; proCasp7 act: 1.1; proCasp3 act: 5.7; PLC-beta3 inh: 3.2; HGIII-sPLA2 inh: 3.6; PLCgamma1 ctr: -0.9; PLCbeta3 conf: 5.1

Results for CN(C)c1cccc(NC(=O)C2(C)CC2(Cl)Cl)c1 (stereo unspecified) ?
PLCg1 inh: 4.5; proCasp7 act: -0.9; proCasp3 act: 4.7; PLC-beta3 inh: 16.2*; HGIII-sPLA2 inh: 2.6; PLCgamma1 ctr: -8.1; PLCbeta3 conf: -10.7

Results for CC(C)(C)C(=O)OC12CCCN(C1)/C(=C/c1ccc(Cl)cc1)C2 (stereo unspecified) ?
PLCg1 inh: -1.5; PLC-beta3 inh: 0.6; HGIII-sPLA2 inh: 4.7

What do the screens show for `CC(=O)N1C2=CCCC3CCCCC23c2ccccc21` (stereo unspecified)?
PLCg1 inh: 3.4; PLC-beta3 inh: -3.0; HGIII-sPLA2 inh: -2.4

Results for O=C(NCCc1ccccc1)C1CCCN1S(=O)(=O)c1ccc(F)cc1 (stereo unspecified) ?
PLCg1 inh: 8.5; proCasp7 act: -0.2; proCasp3 act: -1.1; PLC-beta3 inh: 12.1*; HGIII-sPLA2 inh: 3.3; PLCgamma1 ctr: 6.8; PLCbeta3 conf: -1.3

How did Cc1cccc(CN(C)CCc2ccccn2)c1 do in these assays?
PLCg1 inh: 1.2; proCasp7 act: -10.1; proCasp3 act: 1.6; PLC-beta3 inh: 0.4; HGIII-sPLA2 inh: 0.0

What do the screens show for `COc1ccc(CCN2CC(C(=O)NCc3nc4ccccc4n3C)CCC2=O)cc1` (stereo unspecified)?
PLCg1 inh: -0.3; proCasp7 act: 0.1; proCasp3 act: -1.8; PLC-beta3 inh: -9.6; HGIII-sPLA2 inh: 1.9

How did COc1ccc(CN(C)C(=O)c2ccc(NS(=O)(=O)c3ccc4[nH]c(=O)[nH]c4c3)cc2)c(OC)c1 do in these assays?
PLCg1 inh: 15.5*; proCasp7 act: 7.2; proCasp3 act: 4.9; PLC-beta3 inh: -2.1; HGIII-sPLA2 inh: -15.5; PLCgamma1 ctr: 1.2; PLCbeta3 conf: -5.4

How did O=S(=O)(N/N=C/c1c(F)cccc1Cl)c1ccccc1 do in these assays?
PLCg1 inh: 3.4; proCasp7 act: 5.0; proCasp3 act: -1.8; PLC-beta3 inh: 2.5; HGIII-sPLA2 inh: 2.6

How did COc1cc(/C=N\Nc2nncn2N)ccc1OC(C)=O do in these assays?
PLCg1 inh: 14.2*; proCasp7 act: -10.8; proCasp3 act: 0.6; PLC-beta3 inh: 1.4; HGIII-sPLA2 inh: 1.7; PLCgamma1 ctr: -0.3; PLCbeta3 conf: -4.2

What do the screens show for `COC1CCCCC1Nc1cc(C)ccc1C` (stereo unspecified)?
PLCg1 inh: 9.5*; proCasp7 act: 2.1; proCasp3 act: 5.4; PLC-beta3 inh: 3.7; HGIII-sPLA2 inh: -8.2; PLCgamma1 ctr: -0.8; PLCbeta3 conf: -1.2

What do the screens show for `CCN(CC)C(=O)CSc1nc2ccccc2c(=O)n1-c1cccc(OC)c1`?
PLCg1 inh: 10.4*; proCasp7 act: -10.1; proCasp3 act: 2.7; PLC-beta3 inh: 3.9; HGIII-sPLA2 inh: 0.4; PLCgamma1 ctr: -8.2; PLCbeta3 conf: -3.0

Results for CCC(C)c1ccccc1NS(=O)(=O)c1cnn(CC)c1 (stereo unspecified) ?
PLCg1 inh: 9.8*; proCasp7 act: 3.3; proCasp3 act: 2.1; PLC-beta3 inh: 3.9; HGIII-sPLA2 inh: 2.5; PLCgamma1 ctr: -1.9; PLCbeta3 conf: 1.1

Results for COC(=O)NCc1ccc(CNC(=O)OC)cc1 ?
PLCg1 inh: 3.3; proCasp7 act: 6.0; proCasp3 act: -2.0; PLC-beta3 inh: 6.1; HGIII-sPLA2 inh: 8.2

How did O=C(Nc1ccc2c(c1)OCCO2)c1cc(-n2cnnc2)ccc1Cl do in these assays?
PLCg1 inh: 11.2*; proCasp7 act: 12.9; proCasp3 act: 3.7; PLC-beta3 inh: 6.1; HGIII-sPLA2 inh: 0.3; PLCgamma1 ctr: -7.9; PLCbeta3 conf: -5.1

What do the screens show for `CCOC(=O)[C@@H]1CCNC[C@@H]1c1ccccc1`?
PLCg1 inh: 0.6; proCasp7 act: 4.7; proCasp3 act: 2.6; PLC-beta3 inh: -0.5; HGIII-sPLA2 inh: -3.0

How did Cc1ccc(-c2nnc(SCC(=O)NC3CC3)n2N)cc1 do in these assays?
PLCg1 inh: 0.4; proCasp7 act: 5.0; proCasp3 act: -6.4; PLC-beta3 inh: -6.6; HGIII-sPLA2 inh: -6.2

Results for COc1c(OC(C)=O)ccc(/C=C/c2ccc3ccccc3n2)c1[N+](=O)[O-] ?
PLCg1 inh: 14.5*; proCasp7 act: 7.0; proCasp3 act: 3.5; PLC-beta3 inh: 6.2; HGIII-sPLA2 inh: -10.4; PLCgamma1 ctr: 0.7; PLCbeta3 conf: -21.1

What do the screens show for `Cc1ccc2nc(C3CCN(C(=O)NCc4ccccc4)CC3)[nH]c2c1`?
PLCg1 inh: 10.1*; proCasp7 act: -8.2; proCasp3 act: -5.0; PLC-beta3 inh: 3.5; HGIII-sPLA2 inh: 6.5; PLCgamma1 ctr: 1.4; PLCbeta3 conf: -3.5

How did Clc1ccc(C2CSc3c4ncnc-4ncn32)cc1 (stereo unspecified) do in these assays?
PLCg1 inh: 10.8*; proCasp7 act: 1.1; proCasp3 act: 2.2; PLC-beta3 inh: 2.5; HGIII-sPLA2 inh: -15.5; PLCgamma1 ctr: -7.8; PLCbeta3 conf: -0.5

How did Cc1ccc(Nc2nc(/N=C/NO)n[nH]2)cc1C do in these assays?
PLCg1 inh: -0.3; proCasp7 act: 11.8; proCasp3 act: 5.2; PLC-beta3 inh: -4.5; HGIII-sPLA2 inh: -6.9

What do the screens show for `O=S1(=O)c2ccc(Br)cc2OC[C@@H](Cc2ccccc2)N1Cc1cn(CC2CCCCC2)nn1`?
PLCg1 inh: 10.3*; PLC-beta3 inh: 4.2; HGIII-sPLA2 inh: 17.7; PLCgamma1 ctr: -4.1; PLCbeta3 conf: -0.6

Results for COc1ccccc1[C@H]1C(c2cccc(Cl)c2)=NN(c2ccccc2)[C@@H]1CO ?
proCasp7 act: -19.4; proCasp3 act: 17.4

How did Cc1ccc2ccccc2c1C(O)c1ncc(-c2ccc(Cl)cc2)[nH]1 (stereo unspecified) do in these assays?
PLCg1 inh: 1.3; PLC-beta3 inh: -6.9; HGIII-sPLA2 inh: -13.4

Source: PubChem BioAssay
